Source: ChEMBL document CHEMBL3779898, “3,3'-OH curcumin causes apoptosis in HepG2 cells through ROS-mediated pathway” (Eur J Med Chem, 2016)

System: HepG2
Experiment: Cytotoxicity against human HepG2 cells assessed as reduction in cell viability after 48 hrs by MTT assay
Format: functional, cell-based
Details: HepG2, 48 h
Method in brief: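 HepG2 seeded at 3×10^3/well, grown 24 h, then exposed to compounds for 48 h. MTT (0.5 mg/mL) added for 4 h, formazan dissolved in DMSO, absorbance read at 570 nm. IC50 = concentration giving 50% loss of viability; mean ± SD of three determinations.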

| SMILES | IC50 [µM] |
| --- | --- |
| O=C(/C=C/c1ccc(O)cc1)CC(=O)/C=C/c1ccc(O)cc1 [BISDEMETHOXYCURCUMIN] | 75.5 |
| O=C(/C=C/c1cccc(C(F)(F)F)c1)CC(=O)/C=C/c1cccc(C(F)(F)F)c1 | > 200 |
| O=C(/C=C/c1ccccc1C(F)(F)F)CC(=O)/C=C/c1ccccc1C(F)(F)F | > 200 |
| COc1cccc(/C=C/C(=O)CC(=O)/C=C/c2cccc(OC)c2)c1 | 83.4 |
| O=C(/C=C/c1ccc(C(F)(F)F)cc1)CC(=O)/C=C/c1ccc(C(F)(F)F)cc1 | > 200 |
| COc1cc(/C=C/C(=O)CC(=O)/C=C/c2ccc(O)c(OC)c2)ccc1O [CURCUMIN] | 52.3 |
| COc1ccccc1/C=C/C(=O)CC(=O)/C=C/c1ccccc1OC | 125 |
